Data taken from ChEMBL document CHEMBL4265974, “Discovery of RG7834: The First-in-Class Selective and Orally Available Small Molecule Hepatitis B Virus Expression Inhibitor with Novel Mechanism of Action” (J Med Chem, 2018).

What was measured:
[1] = Cmax in BALB/C mouse plasma at 2 mg/kg, po administered as single dose by LC-MS/MS analysis; format: ADME, organism-based; parameters: dose 2 mg/kg, route oral
Summary of the method: (§1)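 Male BALB/C mice given single doses of 1 mg/kg iv (5% DMSO, 40% PEG400, 55% saline), or 2 or 14.5 mg/kg po (1% RC-591 in water). Blood taken at set times into sodium heparin and plasma separated at 4 °C; livers from po groups taken right after bleeding, rinsed and blotted. Plasma and liver levels measured by LC–MS/MS.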

[2] = AUC (0 to t) in BALB/C mouse liver at 14.5 mg/kg, po administered as single dose by LC-MS/MS analysis; format: ADME, organism-based; settings: in vivo
[3] = Cmax in BALB/C mouse liver at 14.5 mg/kg, po administered as single dose by LC-MS/MS analysis; format: ADME, organism-based; parameters: dose 14.5 mg/kg, route oral; summary of the method: as §1
[4] = Ratio of AUC (0 to t) in BALB/C mouse liver to plasma at 14.5 mg/kg, po administered as single dose by LC-MS/MS analysis; format: ADME, organism-based; settings: read-out: Ratio AUC
[5] = AUC (0 to t) in BALB/C mouse plasma at 14.5 mg/kg, po administered as single dose by LC-MS/MS analysis; format: ADME, organism-based; settings: in vivo
[6] = Dissociation constant, pKa of the compound; format: physicochemical
[7] = Volume of distribution at steady state in BALB/C mouse at 1 mg/kg, iv by LC-MS/MS analysis; format: ADME, organism-based; settings: in vivo, read-out: Vdss; summary of the method: as §1
[8] = Cmax in BALB/C mouse plasma at 14.5 mg/kg, po administered as single dose by LC-MS/MS analysis; format: ADME, organism-based; parameters: dose 14.5 mg/kg, route oral; summary of the method: as §1
[9] = Oral bioavailability in cynomolgus monkey; format: ADME, organism-based, Macaca fascicularis; settings: in vivo
Mus musculus [10] = assay: AUC (0 to infinity) in BALB/C mouse plasma at 2 mg/kg, po administered as single dose by LC-MS/MS analysis; format: ADME, organism-based; parameters: dose 2 mg/kg, route oral, time infinity; settings: in vivo
Mus musculus [11] = assay: AUC (0 to infinity) in BALB/C mouse plasma at 1 mg/kg, iv administered as single dose by LC-MS/MS analysis; format: ADME, organism-based; parameters: dose 1 mg/kg, route intravenous, time infinity; settings: in vivo
[12] = Oral bioavailability in BALB/C mouse at 2 mg/kg administered as single dose by LC-MS/MS analysis; format: ADME, organism-based; settings: in vivo; summary of the method: as §1
[13] = Cmax in BALB/C mouse plasma at 1 mg/kg, iv administered as single dose by LC-MS/MS analysis; format: ADME, organism-based; parameters: dose 1 mg/kg, route intravenous; summary of the method: as §1
[14] = Lipophilicity, log D of the compound; format: physicochemical; settings: octanol/water
[15] = Apparent permeability across apical to basolateral side in human Caco2 cells at 10 uM after 1 hr; format: ADME, cell-based; settings: Caco-2
Summary of the method: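 Caco-2 monolayers; 10 µM compound in pH 7.4 HBSS added to apical side (A→B) or basolateral side (B→A), receiver holding pH 7.4 HBSS with 1% DMSO. Incubated 1 h at 37 °C, 5% CO2, 95% humidity. Drug amounts on both sides measured and permeability calculated for each direction.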

Cmax [1]: 322 ng/mL
AUCt [2]: 17265 ng·mL·h
Cmax [3]: 11000 ng/mL
Kp [4]: 4
AUCt [5]: 4366 ng·mL·h
pKa [6]: 5.79
Vd [7]: 2.07 L/kg
Cmax [8]: 2040 ng/mL
bioavailability [9]: 57%
AUC (Mus musculus [10]): 490 ng·mL·h
AUC (Mus musculus [11]): 398 ng·mL·h
bioavailability [12]: 62%
Cmax [13]: 466 ng/mL
logD [14]: 1.28
Papp A→B at 1 h, 10 µM [15]: 12.8 ×10⁻⁶ cm/s
Structure (SMILES): COCCCOc1cc2c(cc1OC)-c1cc(=O)c(C(=O)O)cn1[C@H](C(C)C)C2
